ChEMBL document CHEMBL4354843, “Structure-Based Design of a Potent and Selective Covalent Inhibitor for SRC Kinase That Targets a P-Loop Cysteine” (J Med Chem, 2020)

How the values were obtained:
[1] = target: 5'-AMP-activated protein kinase catalytic subunit alpha-2 (Homo sapiens) (UniProt P54646); experiment: Binding affinity to wild-type human partial length AMPK alpha2 (M1 to E306 residues) expressed in bacterial expression system assessed as residual binding level at 1 uM by Kinomescan method relative to control
MDA-MB-231 = experiment: Antiproliferative activity against human MDA-MB-231 cells assessed as reduction in cell viability incubated for 72 hrs by cell-titer glo assay; conditions: MDA-MB-231, 72 h
[2] = target: 5'-AMP-activated protein kinase catalytic subunit alpha-1 (Homo sapiens) (UniProt Q13131); experiment: Binding affinity to wild-type human partial length AMPK alpha1 (M1 to E306 residues) expressed in bacterial expression system assessed as residual binding level at 1 uM by Kinomescan method relative to control
[3] = target: Mitogen-activated protein kinase kinase kinase kinase 3 (Homo sapiens) (UniProt Q8IVH8); experiment: Binding affinity to wild-type human partial length MAP4K3 (M1 to D301 residues) expressed in bacterial expression system assessed as residual binding level at 1 uM by Kinomescan method relative to control
[4] = target: Proto-oncogene tyrosine-protein kinase receptor Ret (Homo sapiens) (UniProt P07949); experiment: Binding affinity to wild-type human partial length RET (E713 to D1014 residues) expressed in bacterial expression system assessed as residual binding level at 1 uM by Kinomescan method relative to control
[5] = target: Ephrin type-A receptor 7 (Homo sapiens) (UniProt Q15375); experiment: Binding affinity to wild-type human partial length EPHA7 (Y608 to S912 residues) expressed in bacterial expression system assessed as residual binding level at 1 uM by Kinomescan method relative to control
[6] = target: Tyrosine-protein kinase Fyn (Homo sapiens) (UniProt P06241); experiment: Binding affinity to wild-type human partial length FYN (T243 to L534 residues) expressed in bacterial expression system assessed as residual binding level at 1 uM by Kinomescan method relative to control
Summary of the method: (§1)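 Active-site-directed competition binding panel of 468 kinases (KinomeScan), compound at 1 μM. The read-out is kinase remaining bound, given as a percentage of the DMSO control. […]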

[7] = target: Serine/threonine-protein kinase 4 (Homo sapiens) (UniProt Q13043); experiment: Binding affinity to wild-type human full length MST1 (M1 to F487 residues) expressed in bacterial expression system assessed as residual binding level at 1 uM by Kinomescan method relative to control
Summary of the method: (§2)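 KinomeScan, an active site-directed competition binding panel of 468 kinases. The test compound was at 1 μM. The readout is remaining kinase binding as a percentage of the DMSO control. Scores above 35% were treated as weak binding and not listed.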

[8] = target: Dual specificity testis-specific protein kinase 1 (Homo sapiens) (UniProt Q15569); experiment: Binding affinity to wild-type human full length TESK1 (R37 to S626 residues) expressed in bacterial expression system assessed as residual binding level at 1 uM by Kinomescan method relative to control
[9] = target: Casein kinase II subunit alpha' (Homo sapiens) (UniProt P19784); experiment: Binding affinity to wild-type human full length CSNK2A2 (M1 to R350 residues) expressed in mammalian expression system assessed as residual binding level at 1 uM by Kinomescan method relative to control
Summary of the method: (§3)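 Active-site-directed KinomeScan competition binding panel covering 468 kinases, compound tested at 1 μM. Each readout is the kinase signal remaining with compound, expressed as a percentage of the DMSO control. […]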

[10] = tested on: ALK tyrosine kinase receptor (Homo sapiens), Q9UM73 [L1196M]; experiment: Binding affinity to wild-type human partial length ALK L1196M mutant (I1088 to E1409 residues) expressed in mammalian expression system assessed as residual binding level at 1 uM by Kinomescan method relative to control
[11] = target: Serine/threonine-protein kinase ICK (Homo sapiens) (UniProt Q9UPZ9); experiment: Binding affinity to wild-type human partial length ICK (M1 to P314 residues) expressed in mammalian expression system assessed as residual binding level at 1 uM by Kinomescan method relative to control; summary of the method: as §1
[12] = target: Calcium/calmodulin-dependent protein kinase type IV (Homo sapiens) (UniProt Q16566); experiment: Binding affinity to wild-type human partial length CAMK4 (A22 to A322 residues) expressed in bacterial expression system assessed as residual binding level at 1 uM by Kinomescan method relative to control
[13] = target: Cyclin-dependent kinase 4/cyclin D1 (Homo sapiens) (UniProt P11802+P24385); experiment: Binding affinity to wild-type human full length CDK4/cyclinD1 (M1 to E303 residues) expressed in mammalian expression system assessed as residual binding level at 1 uM by Kinomescan method relative to control; summary of the method: as §3
[14] = target: Serine/threonine-protein kinase PAK 4 (Homo sapiens) (UniProt O96013); experiment: Binding affinity to wild-type human partial length PAK4 (Q144 to R438 residues) expressed in bacterial expression system assessed as residual binding level at 1 uM by Kinomescan method relative to control
[15] = target: AP2-associated protein kinase 1 (Homo sapiens) (UniProt Q2M2I8); experiment: Binding affinity to human wild-type AAK1 (G25 to L333 residues) expressed in bacterial expression system assessed as residual binding level at 1 uM by Kinomescan method relative to control; summary of the method: as §3
[16] = target: cGMP-dependent protein kinase 2 (Homo sapiens) (UniProt Q13237); experiment: Binding affinity to wild-type human partial length PRKG2 (S422 to F762 residues) expressed in mammalian expression system assessed as residual binding level at 1 uM by Kinomescan method relative to control
[17] = target: Myosin light chain kinase 2, skeletal/cardiac muscle (Homo sapiens) (UniProt Q9H1R3); experiment: Binding affinity to wild-type human partial length MYLK2 (D258 to K570 residues) expressed in bacterial expression system assessed as residual binding level at 1 uM by Kinomescan method relative to control
[18] = target: Glycogen synthase kinase-3 beta (Homo sapiens) (UniProt P49841); experiment: Binding affinity to wild-type human full length GSK3B (M1 to T433 residues) expressed in mammalian expression system assessed as residual binding level at 1 uM by Kinomescan method relative to control; summary of the method: as §2
[19] = target: Inhibitor of nuclear factor kappa-B kinase subunit epsilon (Homo sapiens) (UniProt Q14164); experiment: Binding affinity to wild-type human full length IKK-epsilon (M1 to V716 residues) expressed in mammalian expression system assessed as residual binding level at 1 uM by Kinomescan method relative to control; summary of the method: as §3
[20] = target: Serine/threonine-protein kinase 10 (Homo sapiens) (UniProt O94804); experiment: Binding affinity to wild-type human partial length LOK (E16 to V314 residues) expressed in bacterial expression system assessed as residual binding level at 1 uM by Kinomescan method relative to control; summary of the method: as §1
[21] = target: Serine/threonine-protein kinase 16 (Homo sapiens) (UniProt O75716); experiment: Binding affinity to wild-type human partial length STK16 (G11 to I305 residues) expressed in bacterial expression system assessed as residual binding level at 1 uM by Kinomescan method relative to control

Structure (SMILES): C=CC(=O)Nc1ccccc1Nc1nc(Nc2ccc(N3CCN(C)CC3)cc2)ncc1C(=O)Nc1c(C)cccc1Cl
- Activity [1]: 100%
- IC50 (MDA-MB-231): 300 nM
- Activity [2]: 100%
- Activity [3]: 100%
- Activity [4]: 100%
- Activity [5]: 100%
- Activity [6]: 2%
- Activity [7]: 93%
- Activity [8]: 100%
- Activity [9]: 100%
- Activity [10]: 90%
- Activity [11]: 96%
- Activity [12]: 100%
- Activity [13]: 100%
- Activity [14]: 100%
- Activity [15]: 100%
- Activity [16]: 100%
- Activity [17]: 100%
- Activity [18]: 98%
- Activity [19]: 100%
- Activity [20]: 96%
- Activity [21]: 100%
